Data set [1] concerns PPARG. In words: PPARG. Conditions: bladder cancer cell line, absence or presence of Rosiglitazone. Type of data set: cell-based.
The test system of data set [2] is PAX8. The note with it: ref PubChem; cited from earlier work.
The subject of data set [3] is mesenchymal lineage periosteal cells. The experiment in a line: qPCR of Hippo components in murine periosteal cells. Type of data set: cell-based, mouse. Conditions: 5μM. A digest of the protocol: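 Periosteal cells from 4-day femoral fracture callus of 3 female 15-week CMV-Cre;R26R-rtTA;tetO-YAPS127A mice (C57Bl/6 background). Cultured in α-MEM with 15% FBS, 1% GlutaMAX and 1% P/S. Test compound given at 5 μM. 1 μM doxycycline for 48 h induced YAPS127A as positive control for YAP1 mRNA.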
In general terms: Quantitative PCR measures a nucleic acid by following its amplification.

Data set [4] deals with U2OS. The experiment in a line: proliferation in U2OS Cell Painting images. The data set is classed as cell-based.
The subject of data set [5] is HEK293, HepG2, A549 cells. The note with it: ref PubChem; cited from earlier work.
The test system of data set [6] is p38 activity. The experiment in a line: single-cell p38 activity reporter. The data set is classed as cell-based. The note with it: RPE1 p38 reporter; for influence on p38 activity (two-sided t-test): 1 μM, 48 hours. A digest of the protocol: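 RPE1 cells stably carrying a p38 kinase translocation reporter, grown in DMEM/F12 with 10% FBS at 37C, 5% CO2. Plated at 1000 cells/well, then given test compound at 1 or 10 μM for 48 h, 4 wells per concentration. Single-cell activity taken as median cytoplasmic-ring (5-pixel) over nuclear reporter intensity, normalised to same-plate/column DMSO. Significance by t-test or KS test with Benjamini-Hochberg adjustment.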

The subject of data set [7] is KP230 cells. The experiment in a line: RNA sequencing and gene set enrichment analysis in KP230 cells. Type of data set: cell-based, mouse. The note with it: 10 μM. In a few lines:
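KP230 cells (murine Kras/Trp53 tumour-derived) grown in DMEM with 10% FBS, 1% L-glutamine and 1% P/S at 37C, 5% CO2. Kept at ≤20 passages and about 50% confluence. Treated with 10 μM test compound or an equal volume of DMSO. Total RNA isolated by RNeasy Mini with on-column DNase digestion, then sequenced.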

Data set [8] relates to Yap1. The experiment in a line: qRT-PCR of Yap1 and sarcoma target genes in KP230 cells. The data set is classed as cell-based, mouse.
Data set [9] relates to YAP1. In words: YAP1 immunofluorescence and Western blot in H9 hPSCs. The data set is classed as cell-based, human. Conditions: H9 cells, 10 μM.
Data set [10] has as its system YAP1. The experiment in a line: YAP1-responsive TEAD luciferase reporter assay in HEK-293 cells. The data set is classed as cell-based. The note with it: 10μM, 48h of YAP overexpression.
Data set [11] deals with HT29 cells. Conditions: six hours of treatment, ref Subramanian et al., 2017; cited from earlier work.
The subject of data set [12] is KP230 cells. In words: proliferation assay. Conditions: 10 μM every 24 hours for 3 days. Type of data set: cell-based, mouse.
Data set [13] concerns TEAD-YAP interaction. The note with it: HEK-TIYL cells; ref PubChem; cited from earlier work.
Data set [14] has as its system YAP1 target genes (CTGF and CYR61). In words: qPCR of YAP1 and target genes in H9 hPSCs. Type of data set: cell-based, human. Conditions: 24 hrs.
In data set [15] the test system is HT-1080 fibrosarcoma cells. In words: proliferation assay. The data set is classed as cell-based. Conditions: 10 μM every 24 hours for 3 days.
Data set [16] concerns HCT-116 colon cancer cells. The experiment in a line: proliferation assay. Conditions: 10 μM every 24 hours for 3 days, YAP1-independent line. Type of data set: cell-based.
The test system of data set [17] is KP230, TC32, STS-109, HT-1080, HCT-116 cells. The experiment in a line: trypan blue staining for toxicity. Type of data set: cell-based. The note with it: 10 μM, any of the cell lines tested.
Data set [18] concerns TC32 human Ewing’s family sarcoma cells. In words: proliferation assay. The data set is classed as cell-based. Conditions: 10 μM every 24 hours for 3 days.
Data set [19] has as its system Yap1. The experiment in a line: Yap1 Western blot and immunofluorescence in KP230 cells. The data set is classed as cell-based, mouse. The note with it: 10 μM daily. (In general: Immunoblotting shows a protein as a band on a membrane.)
Data set [20] concerns A375 cells. Conditions: 6 and 24 hours, ref Subramanian et al., 2017; cited from earlier work.
In data set [21] the test system is STS-109 human UPS cells. In words: proliferation assay. The data set is classed as cell-based. The note with it: 10 μM daily for 8 days.
The test system of data set [22] is KP230 cells. Conditions: 10 μM.
Data set [23] has as its target human CSNK1A1 (Homo sapiens, UniProt P48729). The experiment in a line: CSNK1A1 enzymatic mobility shift assay. The data set is classed as biochemical.
Data set [24] has as its system native kinases. In words: full KINOMEscan panel. The data set is classed as binding.

A word on the IC50: it is the concentration at which inhibition is half-maximal.

Sequence of human CSNK1A1 (P48729 whole entry): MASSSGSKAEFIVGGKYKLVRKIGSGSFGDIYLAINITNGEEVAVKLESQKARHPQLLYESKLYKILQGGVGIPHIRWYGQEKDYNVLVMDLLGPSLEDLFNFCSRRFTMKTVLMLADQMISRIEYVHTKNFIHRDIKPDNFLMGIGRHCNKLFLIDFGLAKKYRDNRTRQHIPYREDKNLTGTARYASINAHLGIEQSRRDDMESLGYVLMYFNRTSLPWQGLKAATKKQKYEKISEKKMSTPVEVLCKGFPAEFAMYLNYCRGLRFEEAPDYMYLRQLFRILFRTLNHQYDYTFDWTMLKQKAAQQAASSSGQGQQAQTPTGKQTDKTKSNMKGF

Regarding `CC(C)(C)n1nc(-c2ccc(Cl)cc2)c2c(N)ncnc21` [PP2], the “effect in PPARG (FABP4) reporter assay” value in [1] was “reporter activation”.

As to `CO[C@@H]1CN(C)C(=O)c2cc(NC(=O)Nc3ccc(C(F)(F)F)cc3)ccc2OC[C@@H](C)NC[C@@H]1C` [BRD-K34692511, 1-[(4R,7S,8S)-8-methoxy-4,7,10-trimethyl-11-oxo-2-oxa-5,10-diazabicyclo[10.4.0]hexadeca-1(12),13,15-trien-14-yl]-3-[4-(trifluoromethyl)phenyl]urea], the PAX8 inhibition entry in data set [2] is given as “none of these impacts”. In addition, the “mRNA levels of Hippo components including Yap1 and Cyr61” value was “not at 1 and 4 hours” in data set [3] (1 and 4 hours); “substantially upregulated” in data set [3] (48 hours). Besides, the “proliferation in U2OS Cell Painting images” value in [4] is “none of these impacts”. The “inhibition of cell proliferation AC50” value in data set [5] was “none of these impacts”.

For `CCCCNc1cc(C(=O)O)cc(S(N)(=O)=O)c1Oc1ccccc1` [BRD-K38197229], in [6], the “influence on p38 activity (two-sided t-test)” value is “potential inhibitors”.

As for `CCc1cc(-c2n[nH]c(C)c2-c2ccc3c(c2)OCCO3)c(O)cc1O` [CCT018159], in [1], the “effect in PPARG (FABP4) reporter assay” value is “Inhibitors”.

On to `c1ccc(CNc2ncnc3ccccc23)cc1` [NB4A, N-Benzylquinazolin-4-amine], for which, in data set [7], the “epithelial-mesenchymal transition, angiogenesis and glycolysis pathways (GSEA)” value is “down-regulated”; the “interferon alpha and gamma response pathways (GSEA)” value is on record as “up-regulated”. For the same compound, in data set [8], the “transcription of Yap1, its sarcoma target genes (Foxm1, Ccl2, Hbegf, Birc5, Rela) and Amot” value was “did not directly alter”. Besides, in data set [9] (24 hours), the YAP1 nuclear localization result is given as “increased”. In data set [9] (24 hrs), the “YAP1 S127 phosphorylation” value was “reduced” and the “total YAP1 protein levels” value was “decreasing”. The “effect in YAP1-responsive reporter assay” value in data set [10] was “no effect”. Besides, in data set [11], the “TAZ mRNA z-score” value is reported as 2.04 and the “YAP1 mRNA z-score” value was 3.16. For the same compound, the “proliferation of KP230 cells” value in data set [12] is “inhibited”. Moreover, the “activity in assay detecting inhibitors of TEAD-YAP interaction” value in data set [13] is “showed activity”. Also, in [14], the “YAP1 mRNA expression” value is recorded as “did not affect”. The “expression of YAP1 target genes (CTGF and CYR61)” value in [14] (dose-dependent) is given as “increased”. In addition, the “proliferation of HT-1080 cells” value in data set [15] is “did not affect”. In addition, the “proliferation of HCT-116 cells” value in data set [16] is listed as “did not affect”. Further, the “overt toxicity by trypan blue staining” value in data set [17] is given as “did not exhibit overt toxicity”. Also, the “proliferation of TC32 cells” value in [18] is “inhibited”. Further, the Yap1 nuclear localization result in [19] is “significantly attenuated”. For the same compound, the Yap1 protein levels result in [19] (after 72 hours) is “reduced”. Besides, the “YAP1 mRNA z-score” value in data set [20] is recorded as ~ −0.7. Further, in data set [21], the “proliferation of STS-109 cells” value is reported as “did not affect”.

On to `COC1(C[S@@+]([O-])c2ccccc2)CCN(CCc2c[nH]c3ccc(F)cc23)CC1` [BRD-K52394958], for which the “influence on p38 activity (alternative statistical test)” value in data set [6] is recorded as “identified via an alternative statistical test”.

Take `Cc1ccc(-c2nn(C(C)(C)C)c3ncnc(N)c23)cc1` [PP1]: the “effect in PPARG (FABP4) reporter assay” value in data set [1] was “reporter activation”.

Take `Nc1nc(Nc2ccccc2)nc2c1ncn2C1OC(CO)C(O)C1O` (stereo not drawn) [BRD-A64933752]: the “influence on p38 activity (two-sided t-test)” value in data set [6] is “potential inhibitors”.

As for `CCCCCCCCCCCCCC(=O)O[C@@H]1[C@@H](C)[C@@]2(O)[C@@H](C=C(CO)C[C@]3(O)C(=O)C(C)=C[C@@H]23)[C@@H]2C(C)(C)[C@]12OC(C)=O` [Phorbol 12-myristate 13-acetate], the “effect in PPARG (FABP4) reporter assay” value in data set [1] is given as “Inhibitors”.

Take `CO[C@@H]1CN(C)C(=O)c2ccc(NC(=O)c3ccc(-c4ccccc4)cc3)cc2OC[C@H](C)NC[C@@H]1C` [BRD-K28862419, N-((3S,6S,7S)-7-methoxy-3,6,9-trimethyl-10-oxo-3,4,5,6,7,8,9,10-octahydro-2H-benzo[k][1]oxa[4,9]diazacyclododecin-13-yl)-[1,1′-biphenyl]-4-carboxamide]: the PAX8 inhibition result in [2] was “inhibits”. For the same compound, the KP230 cell viability entry in [22] is “modestly yet significantly reduced”. In addition, the “proliferation in U2OS Cell Painting images” value in [4] is on record as −2.0 st dev.

Regarding `Fc1ccc(-c2nc3n(c2-c2ccncc2)CCS3)cc1` [SKF-86002, reference compound], the “inhibitory IC50 concentrations, CSNK1A1” value in data set [23] (at Km ATP) was “nanomolar range”.

Turning to `C[C@@H]1CN([C@@H](C)CO)C(=O)CCCn2nncc2CO[C@@H]1CN(C)C(=O)Nc1ccnc(N2CCOCC2)c1` [BRD-K65952656], the IC50 in [23] (read-out: inhibition of CSNK1A1 IC50) amounted to 12 µM. The “binding to native kinases in full KINOMEscan panel” value in data set [24] is “failed to bind any native kinases”.
